Laboratory results from ChEMBL document CHEMBL3232843, “Novel pyrrolidine diketopiperazines selectively inhibit melanoma cells via induction of late-onset apoptosis” (J Med Chem, 2014).
The source made the active and inactive calls. No cut-off for these calls is given here.

Experiments:
[1] = tested on: M14; test: Cytotoxicity against human M14 cells at 100 uM after 72 hrs by CellTiter-Glo luminescence assay; format: functional; details: M14, 72 h
In short: (§1)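 1250 cells per well in serum-free medium (F12 for CHO-K1 and A549, DMEM for M14). Compounds given as 10-point 1:3 serial dilutions from a 300 µM stock, plus a gefitinib control. Incubated 72 h at 37 °C, 5% CO2. CellTiter-Glo added for 15 min at room temperature, then luminescence read. Viability normalized to media-only wells (0%) and 1% DMSO wells (100%). Run in triplicate.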

[2] = tested on: A549; test: Cytotoxicity against human A549 cells at 100 uM after 72 hrs by CellTiter-Glo luminescence assay; format: functional; details: A549, 72 h; in short: as §1
[3] = Cytotoxicity against CHOK1 cells at 100 uM after 72 hrs by CellTiter-Glo luminescence assay; format: cell-based, Cricetulus griseus; details: chinese hamster, CHO-K1 cells; read-out: INH; in short: as §1
[4] = tested on: M14; test: Induction of apoptosis human M14 cells assessed as caspase activity after 4 to 24 hrs using DEVD peptide as substrate by ApoTox-Glo triplex assay; format: functional, cell-based
In short: (§2)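 M14 cells, 1250 per well, in serum-free DMEM, settled 4 h, then given 1:3 serial dilutions. Ionomycin, terfenadine and panobinostat were the controls. Incubated 4, 24, 48 or 72 h at 37 °C. A reagent containing 400 µM GF-AFC (live-cell protease, ex 400/em 505 nm) and 400 µM bis-AAF-R110 (dead-cell protease, ex 485/em 520 nm) was applied for 30 min at 37 °C. Caspase-Glo 3/7 (DEVD) luminescence was then read after 30 min at room temperature.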

[5] = tested on: M14; test: Cytotoxicity against human M14 cells assessed as cell viability after 4 hrs using bis-AAF-R110 as substrate by ApoTox-Glo triplex assay; format: functional, cell-based; in short: as §2
[6] = tested on: M14; test: Cytotoxicity against human M14 cells assessed as cell viability after 4 hrs using GF-AFC as substrate by ApoTox-Glo triplex assay; format: functional, cell-based
In short: (§3)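 M14 #5 cells, 1250 per well in serum-free DMEM, pre-incubated 4 h at 37 °C, 5% CO2. Compounds added as 1:3 serial dilutions; incubated 4, 24, 48 and 72 h. Per time point, a reagent containing 400 µM GF-AFC (live-cell protease) and 400 µM bis-AAF-R110 (dead-cell protease) was added for 30 min at 37 °C, then fluorescence was read. Caspase-Glo 3/7 was added next, 30 min at room temperature, then luminescence.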

[7] = tested on: M14; test: Induction of apoptosis human M14 cells assessed as caspase activity at 100 uM after 4 to 72 hrs using DEVD peptide as substrate by ApoTox-Glo triplex assay; format: functional, cell-based; in short: as §3
[8] = target: Histone deacetylase 1 (Homo sapiens) (UniProt Q13547); test: Inhibition of HDAC1 (unknown origin) up to 100 uM
Sequence of Histone deacetylase 1 (Homo sapiens) (Q13547 whole entry): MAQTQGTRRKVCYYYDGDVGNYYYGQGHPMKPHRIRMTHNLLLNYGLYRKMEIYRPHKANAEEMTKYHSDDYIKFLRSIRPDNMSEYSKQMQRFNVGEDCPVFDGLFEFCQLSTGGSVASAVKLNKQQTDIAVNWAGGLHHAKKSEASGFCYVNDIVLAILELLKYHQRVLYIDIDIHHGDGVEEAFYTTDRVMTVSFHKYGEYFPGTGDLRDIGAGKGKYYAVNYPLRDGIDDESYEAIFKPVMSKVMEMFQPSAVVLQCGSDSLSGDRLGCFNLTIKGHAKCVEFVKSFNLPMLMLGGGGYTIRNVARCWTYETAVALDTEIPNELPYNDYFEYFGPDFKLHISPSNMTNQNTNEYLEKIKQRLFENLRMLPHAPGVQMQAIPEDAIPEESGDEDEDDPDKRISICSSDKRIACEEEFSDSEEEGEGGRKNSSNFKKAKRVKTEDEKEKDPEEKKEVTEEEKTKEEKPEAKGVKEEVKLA

[9] = tested on: M14; test: Cytotoxicity against human M14 cells assessed as cell viability at 100 uM after 4 hrs by CellTiter-Glo luminescence assay; format: functional, cell-based
In short: (§4)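 M14 cells, 1250 per well, in serum-free DMEM. Compounds given in 10-point 1:3 dilution series starting at 100 µM; controls were gefitinib, doxorubicin and ionomycin. Incubated at 37 °C, 5% CO2. CellTiter-Glo luminescence read at 4, 24, 48 and 72 h. Viability normalized to media-only wells and 1% DMSO-treated wells.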

[10] = target: T1, Protein deacetylase HDAC6 (Homo sapiens) (UniProt Q9UBN7); test: Inhibition of HDAC6 (unknown origin) up to 100 uM
T1 sequence (whole entry): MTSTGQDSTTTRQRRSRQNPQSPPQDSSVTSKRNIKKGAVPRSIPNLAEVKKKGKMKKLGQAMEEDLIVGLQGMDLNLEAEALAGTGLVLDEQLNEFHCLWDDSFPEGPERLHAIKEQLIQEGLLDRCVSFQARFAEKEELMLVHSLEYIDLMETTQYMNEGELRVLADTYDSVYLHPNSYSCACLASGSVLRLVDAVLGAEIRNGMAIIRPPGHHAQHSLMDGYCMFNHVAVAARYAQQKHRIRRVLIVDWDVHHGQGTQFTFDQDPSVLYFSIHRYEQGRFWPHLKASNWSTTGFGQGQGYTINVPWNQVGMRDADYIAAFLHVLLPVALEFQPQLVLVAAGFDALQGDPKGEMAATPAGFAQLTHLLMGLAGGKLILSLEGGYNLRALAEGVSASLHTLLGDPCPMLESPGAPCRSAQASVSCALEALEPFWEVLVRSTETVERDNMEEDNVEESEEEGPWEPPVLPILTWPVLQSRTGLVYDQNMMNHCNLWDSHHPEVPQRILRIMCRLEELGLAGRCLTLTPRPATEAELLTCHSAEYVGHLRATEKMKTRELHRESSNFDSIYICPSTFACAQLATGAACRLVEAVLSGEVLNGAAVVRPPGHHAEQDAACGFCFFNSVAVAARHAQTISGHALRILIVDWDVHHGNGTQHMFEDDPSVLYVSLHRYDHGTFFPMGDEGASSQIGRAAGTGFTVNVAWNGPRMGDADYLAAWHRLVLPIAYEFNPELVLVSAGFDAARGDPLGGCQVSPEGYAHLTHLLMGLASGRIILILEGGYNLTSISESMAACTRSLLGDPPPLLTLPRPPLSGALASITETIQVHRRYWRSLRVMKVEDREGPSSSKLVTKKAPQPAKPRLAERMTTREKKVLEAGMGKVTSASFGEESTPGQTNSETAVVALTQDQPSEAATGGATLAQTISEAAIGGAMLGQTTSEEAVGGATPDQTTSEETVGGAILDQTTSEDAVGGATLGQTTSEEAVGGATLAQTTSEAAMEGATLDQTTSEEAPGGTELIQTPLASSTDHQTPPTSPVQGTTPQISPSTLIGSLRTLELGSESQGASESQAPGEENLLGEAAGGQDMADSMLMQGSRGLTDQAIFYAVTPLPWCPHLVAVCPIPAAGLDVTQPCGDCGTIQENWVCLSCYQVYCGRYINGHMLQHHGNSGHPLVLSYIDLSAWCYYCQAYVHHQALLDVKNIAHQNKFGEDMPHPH

[11] = tested on: M14; test: Cytotoxicity against human M14 cells assessed as cell viability at 100 uM after 24 hrs by CellTiter-Glo luminescence assay; format: functional, cell-based; in short: as §4
[12] = tested on: M14; test: Cytotoxicity against human M14 cells assessed as cell viability at 100 uM after 48 hrs by CellTiter-Glo luminescence assay; format: functional, cell-based; in short: as §4
[13] = tested on: B16-F10; test: (§5) Cytotoxicity against mouse B16F10 cells expressing p53 mutant after 48 hrs by hexosaminidase assay; format: functional, cell-based
In short: (§6)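 SK-MEL-28 or B16/F10 cells plated in 96-well plates, grown overnight, then treated with 0–50 µM compound for 48 h. Cells washed with PBS, given hexosaminidase substrate for 30 min at 37 °C, then developer. Absorbance read at 405 nm. Percent viability = treated/control absorbance × 100.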

[14] = as §5; format: functional, cell-based; details: B16-F10, 48 h; in short: as §6
[15] = target: Histone deacetylase 2 (Homo sapiens) (UniProt Q92769); test: Inhibition of HDAC2 (unknown origin) up to 100 uM
Sequence of Histone deacetylase 2 (Homo sapiens) (Q92769 whole entry): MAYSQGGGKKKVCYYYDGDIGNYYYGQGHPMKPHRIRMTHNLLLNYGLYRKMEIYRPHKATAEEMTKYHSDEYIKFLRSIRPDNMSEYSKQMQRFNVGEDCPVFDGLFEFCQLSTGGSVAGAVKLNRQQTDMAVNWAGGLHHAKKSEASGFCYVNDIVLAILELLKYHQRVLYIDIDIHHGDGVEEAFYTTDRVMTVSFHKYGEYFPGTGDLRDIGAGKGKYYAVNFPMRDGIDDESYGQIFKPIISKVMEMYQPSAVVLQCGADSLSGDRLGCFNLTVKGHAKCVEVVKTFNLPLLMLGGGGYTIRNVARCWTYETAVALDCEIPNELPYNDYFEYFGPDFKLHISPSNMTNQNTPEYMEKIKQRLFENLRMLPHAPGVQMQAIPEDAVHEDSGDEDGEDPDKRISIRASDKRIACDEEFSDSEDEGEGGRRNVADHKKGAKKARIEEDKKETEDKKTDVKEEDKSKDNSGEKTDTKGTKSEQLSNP

[16] = tested on: SK-MEL-28; test: Cytotoxicity against human SK-MEL-28 cells expressing B-raf V600E mutant after 48 hrs by hexosaminidase assay; format: functional, cell-based; in short: as §6
[17] = tested on: M14; test: Cytotoxicity against human M14 cells after 72 hrs by CellTiter-Glo luminescence assay; format: functional, cell-based; in short: as §1

**Q.** With `CCC[C@@H]1CNC(=O)C(=O)N1C[C@@H]1CCCN1C[C@@H](Cc1ccc(O)cc1)N1C[C@H](Cc2ccc(O)cc2)N(CC2CCCC2)C(=O)C1=O` as the compound, how does the inhibition at 100 µM [1] read?
**A.** 23%

**Q.** What about the inhibition at 100 µM [2] of the same compound?
**A.** 16%

**Q.** What about the cytotoxicity at 72 h, 100 µM [3] of the same compound?
**A.** 19%

**Q.** Which Activity [4] does the source give for `CC(C)(C)c1ccc(C(O)CCCN2CCC(C(O)(c3ccccc3)c3ccccc3)CC2)cc1` (stereo unspecified) here?
**A.** Active

**Q.** And the Activity [5]?
**A.** Active

**Q.** What about the Activity [6] of the same compound?
**A.** Active

**Q.** Which Activity [7] does the source give for `C[C@H](CCC(=O)O)C[C@H](C)C[C@H](C)C(=O)/C=C(\O)[C@H](C)C[C@H](C)C/C=C/[C@@H](C)[C@@H](O)[C@@H](C)[C@@H](O)C[C@@H]1CC[C@@](C)([C@H]2CC[C@@](C)([C@@H](C)O)O2)O1` here?
**A.** inactive

**Q.** What about the Activity [6] of the same compound?
**A.** Dose-dependent effect

**Q.** With `O=C1NC[C@H](Cc2ccccc2)N(C[C@@H]2CCCN2C[C@H](Cc2ccccc2)N2C[C@H](Cc3ccc(O)cc3)N(CCC34CC5CC(CC(C5)C3)C4)C(=O)C2=O)C1=O` as the compound, how does the inhibition [8] read?
**A.** inactive

**Q.** What about the Activity [9] of the same compound?
**A.** inactive

**Q.** And the inhibition [10]?
**A.** inactive

**Q.** What about the Activity [11] of the same compound?
**A.** Active

**Q.** What about the Activity [12] of the same compound?
**A.** Active

**Q.** What about the inhibition [13] of the same compound?
**A.** Dose-dependent effect

**Q.** And the IC50 [14]?
**A.** 1.15 µM

**Q.** And the inhibition [15]?
**A.** inactive

**Q.** And the inhibition [16]?
**A.** Dose-dependent effect

**Q.** What about the inhibition [17] of the same compound?
**A.** Dose-dependent effect

**Q.** What about the IC50 ([17]; M14, 72 h) of the same compound?
**A.** 0.75 µM

**Q.** With `CCC[C@@H]1CNC(=O)C(=O)N1C[C@@H]1CCCN1C[C@@H](Cc1ccc(O)cc1)N1C[C@H](Cc2ccc(O)cc2)N(CC(CC)c2ccccc2)C(=O)C1=O` (stereo partly specified) as the compound, how does the inhibition at 100 µM [1] read?
**A.** 7%

**Q.** What about the inhibition at 100 µM [2] of the same compound?
**A.** 4%

**Q.** What about the cytotoxicity at 72 h, 100 µM [3] of the same compound?
**A.** 48%

**Q.** For `CCC[C@@H]1CNC(=O)C(=O)N1C[C@@H]1CCCN1C[C@H](Cc1ccc(O)cc1)N1C[C@H](Cc2ccc(O)cc2)N(CC2CCCC2)C(=O)C1=O`, which inhibition at 100 µM [1] is on record?
**A.** 15%

**Q.** What about the inhibition at 100 µM [2] of the same compound?
**A.** 0%

**Q.** What about the cytotoxicity at 72 h, 100 µM [3] of the same compound?
**A.** 7%

**Q.** For `CCC[C@@H]1CNC(=O)C(=O)N1C[C@@H]1CCCN1C[C@H](Cc1ccc(O)cc1)N1C[C@@H](Cc2ccc(O)cc2)N(CC(CC)c2ccccc2)C(=O)C1=O` (stereo partly specified), which cytotoxicity at 72 h, 100 µM [3] is on record?
**A.** 0%
